Experimental data gathered from unrelated publications.
pIC50: −log10 of the molar value.
Cell line: MCF7
Read-out: cell growth or viability

Compound | technique | tested at | time | measurement | result
O=C(Nc1ccc(Cl)cc1)Nc1cccc(-c2cn(Cc3ccc(Cl)cc3)nn2)c1 | CCK-8 | 50 µM | 72 h | viability | 98.2%
COc1ccc2/c(=N/c3ccccc3NC(=O)[C@@H](N)C(C)(C)C)cc(-c3ccc4c(c3)OCO4)oc2c1 | CCK-8 | 1 µM | – | inhibition | 14.2%
COc1ccc(NC(=O)Nc2ccc(-c3cn(Cc4cccc(Cl)c4)nn3)cc2)cc1 | CCK-8 | 50 µM | 48 h | viability | 95.4%
O=C(Nc1ccccc1/N=c1\cc(-c2ccc3c(c2)OCCO3)oc2cc(F)ccc12)N1CCOCC1 | CCK-8 | 1 µM | – | inhibition | 16.7%
O=C(NCc1cn(Cc2ccc(Cl)cc2)nn1)Nc1ccccc1Br | CCK-8 | 50 µM | 48 h | viability | 84.4%
O=C(Nc1ccccc1/N=c1\cc(-c2ccc3c(c2)OCO3)oc2ccccc12)N1CCNCC1 | CCK-8 | 1 µM | – | inhibition | 13.5%
O=C(Nc1ccc(Cl)cc1)Nc1cccc(-c2cn(Cc3cccc(Br)c3)nn2)c1 | CCK-8 | 50 µM | 48 h | viability | 85.3%
COc1cccc2c1C(=O)c1c(O)c3c(c(O)c1C2=O)C[C@@](O)(C(=O)CO)C[C@@H]3O[C@H]1C[C@H](N)[C@H](O)[C@H](C)O1 | MTT | – | 48 h | pIC50 | 5.51
COc1cccc2c1C(=O)c1c(O)c3c(c(O)c1C2=O)C[C@@](O)(C(=O)CO)C[C@@H]3O[C@H]1C[C@H](N)[C@H](O)[C@H](C)O1 | MTT | – | 24 h | pIC50 | 5.23
O=C(Nc1ccc(Cl)cc1)Nc1ccc(-c2cn(Cc3ccc(Br)cc3)nn2)cc1 | CCK-8 | 50 µM | 72 h | viability | 97.8%
Cc1ccccc1Cn1cc(-c2cccc(NC(=O)Nc3ccc(F)cc3)c2)nn1 | CCK-8 | 50 µM | 48 h | viability | 100%
O=C(Nc1ccc(Cl)cc1)Nc1cccc(-c2cn(Cc3cccc(Cl)c3)nn2)c1 | CCK-8 | 50 µM | 48 h | viability | 92.3%
CN(C)CCNC(=O)c1ccc(-c2nc3ccc4[nH]ncc4c3c3c2CCCC3)c(F)c1 | – | – | 72 h | GI50 | 3.32 µM
COc1cc(C=NNC(=O)c2nc3ccccc3s2)ccc1OS(C)(=O)=O | MTT | 100 µM | 48 h | cell death | 49.1%
NCCC(=O)Nc1ccccc1/N=c1\cc(-c2ccc3nc(N)oc3c2)oc2ccccc12 | CCK-8 | 1 µM | – | inhibition | 46%
COc1ccc(NC(=O)NCc2cn(Cc3ccc(Br)cc3)nn2)cc1 | CCK-8 | 50 µM | 48 h | viability | 87.8%
CC(C)(C)[C@H](N)C(=O)Nc1ccccc1/N=c1\cc(-c2ccc3c(c2)OCCO3)oc2cc(F)ccc12 | CCK-8 | 1 µM | – | inhibition | 9.85%
O=C(Nc1ccc(Cl)cc1)Nc1ccc(-c2cn(Cc3ccc(Cl)cc3)nn2)cc1 | CCK-8 | 50 µM | 72 h | viability | 98%
COc1ccc(NC(=O)Nc2ccc(-c3cn(Cc4ccc(C)cc4)nn3)cc2)cc1 | CCK-8 | 50 µM | 72 h | viability | 87.4%
CS(=O)(=O)NCCC(=O)Nc1ccccc1/N=c1\cc(-c2ccc3nc(N)oc3c2)oc2ccccc12 | CCK-8 | 1 µM | – | inhibition | 2%
